The values that follow come from ChEMBL document CHEMBL4513216, “Probing the Open Global Health Chemical Diversity Library for Multistage-Active Starting Points for Next-Generation Antimalarials” (ACS Infect Dis, 2020).

The data set can be described thus: Toxicity liver stage against HepG2, at 10uM. It counts as cell-based. More on the design: test concentration 10 uM, cell line HepG2-A16-CD81EGFP. The conditions noted are these: human, HepG2-A16-CD81EGFP cells; read-out: INHIBITION
The procedure, abridged: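 Uninfected HepG2-A16-CD81EGFP cells, 3 × 10^3 per well, 1536-well, plated on prespotted compound at 10 μM final, parasite-free screening media added to match infected plates; puromycin 10 μM positive, DMSO 0.5% negative; run in parallel with 48 h PbLuc assay at 37 °C, 5% CO2; viability by CellTiter-Glo luminescence, normalized to controls.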
Take `Cc1ccc(S(=O)(=O)N2C[C@H]3C[C@H](NC(=O)c4cscn4)[C@H]3C2)cc1`: the cytotoxicity at 10 µM amounted to 12%. With `Cn1nccc1C(=O)N1C[C@@H]2CC[C@H](Oc3cccc(F)c3)[C@@H]2C1`, the cytotoxicity at 10 µM was -13.8%. The same measure for `CC(=O)N1CCCC(c2ccc(C(=O)NC3CCCC3)cn2)C1` (stereo not given): 0.692%. As to `O=C(CC1CCCCC1)NC1CCCc2nc(N3CCOCC3)ncc21` (stereo not given), the cytotoxicity at 10 µM was -5.24%. Turning to `CCN(Cc1cc(=O)n2cc(Br)ccc2n1)C1CC1`, the cytotoxicity at 10 µM was 7.95%. With `CN(CCc1cccs1)C(=O)Nc1ccc2c(c1)C(=O)N(C)CC2` the figure was -5.44%; with `COCCN(Cc1ccc(C)o1)C(=O)Nc1nnc2ccccn12`, -1.59%. With `COc1ccc(CCNC(=O)C2CCCOC2)c(Cl)c1` (stereo not given) the figure was 0.0357%; with `Cn1c(Cl)cnc1CN1CCCC1c1ccc2c(c1)OCCO2` (stereo not given), -1.29%. With `COCCn1cc(C(=O)N2CCCC2c2cccs2)c2ccccc21` (stereo not given) the figure was 23.7%; with `CCc1noc(CS(=O)(=O)Cc2nc(Cc3ccccc3)no2)n1`, 5.45%; with `CN(Cc1ccccc1)C(=O)CN1CCCCC1Cn1cncn1` (stereo not given), 10.4%. Take `C=C(C)CN(CC)Cc1nc(C2CC2)no1`: the cytotoxicity at 10 µM was -7.51%. The same measure for `NC(=O)C1CCN(CC(=O)N2CCCC2c2ccsc2)CC1` (stereo not given): -11.4%; for `Cn1ncnc1CNC1CCCc2cc(F)ccc21` (stereo not given): -5.62%. With `CC(NCc1ccc(F)cc1)c1ccc(S(C)(=O)=O)cc1` (stereo not given) the figure was 12.6%. In the case of `CN(Cc1cc(F)ccc1F)CC(C)(CO)CO`, the cytotoxicity at 10 µM was -5.38%. The same measure for `CCCN(CCc1cccc(F)c1)c1ccc2nnnn2n1`: 1.44%; for `Cc1cnc(N2CCn3cc(CNC(=O)CC4CC4)nc3C2)nc1`: 12.3%. `COCCC(=O)N1CC[C@@H](N(C)C)[C@@H]1Cc1ccccc1`: the cytotoxicity at 10 µM was -5.05%. With `CC(C)c1nc2c(n1C)CCN(Cc1nc(-c3ccoc3)no1)C2` the figure was -2.06%. The same measure for `Cc1ccc(C(=O)NS(=O)(=O)c2cc(Br)ccc2C)c(=O)[nH]1`: -2.27%; for `Cc1oc(C)c(C(=O)NCc2ccccc2CN(C)C)c1C`: -16.9%. The same measure for `Nc1nccnc1C(=O)NCCCNc1ccc(C(F)(F)F)cn1`: -8.16%; for `CC(Cn1cccn1)NCc1ccc(Cl)s1` (stereo not given): -8.12%; for `CCc1noc(CN2CCN(C(=O)COC)CC2)n1`: -8.09%. Turning to `CCOCc1ccc(CNC(=O)N2CCC(C(N)=O)C2)cc1` (stereo not given), the cytotoxicity at 10 µM is -11.4%.

Take `Cc1ccccc1C(=O)NCCCN1CCc2ccccc2C1`: the cytotoxicity at 10 µM is -16.5%. Consider `Cc1cnn(CC2CCCN2Cc2noc(C(C)C)n2)c1` (stereo not given), for which the cytotoxicity at 10 µM was -1.67%.

In the case of `CC(NCc1cc(F)ccc1F)c1ccc(OCC(=O)NC2CC2)cc1` (stereo not given), the cytotoxicity at 10 µM is -13.2%. With `CC(=O)N1CCCN(C(=O)NCc2ccc(Cl)s2)CC1` the figure was -4.02%; with `Cn1ccc(C(=O)N2CCN(CC(O)C(C)(C)C)CC2)cc1=O` (stereo not given), 2.76%. The same measure for `CC(C)C(Sc1nnnn1C1CC1)C(=O)NCc1cccnc1` (stereo not given): -0.267%. The same measure for `c1cc(-c2noc(CN3CCn4c(nnc4C4CC4)C3)n2)co1`: -0.986%; for `Cn1cnnc1CNC(=O)Nc1cc(C(F)(F)F)c[nH]c1=O`: -3.2%; for `CC(C)c1nnc2n1CCN(C(=O)CN1CCc3sccc3C1)C2`: -4.97%. Turning to `Cc1nc(C)n(CC2CCCN2CCCOc2ccc(F)cc2)n1` (stereo not given), the cytotoxicity at 10 µM is -6.72%. With `Cc1n[nH]c(=O)c2c(NC(=O)CN3CCC(O)CC3)oc(C)c12` the figure was 1.17%; with `CN1CCO[C@@H]2CN(S(=O)(=O)c3ccccc3)C[C@@H]2C1`, 0.93%. `CN(C)C(=O)c1n[nH]c2c1CN(CC1CCCCC1)C2`: the cytotoxicity at 10 µM was determined as 2.86%.
